Reference: ChEMBL document CHEMBL1124235, “3-Phenoxypyridine 1-oxides as anticonvulsant agents” (1988)

Tests used:
Mus musculus [1] = assay: Dose required to protect Mice against tonic extension produced by maximal electroshock (MES) at 30 min post administration; format: functional; conditions: 0.5 h, read-out: MED
Procedure, shortened: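 Male Swiss-Webster mice (25–32 g), with food and water before testing, were dosed ip, the compound being in water or suspended in 0.29% Methocel. Doses were counted as free base, at levels of 10, 30, 100, 300 or >300 mg/kg, with n = 5. At 30 min, 90 mA, 1 ms monophasic pulses at 100 Hz were given through ear clips for 0.2 s. Value is the lowest dose protecting ≥2 mice from tonic hind-limb extension.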

Mus musculus [2] = assay: Dose at which mouse exhibited ataxia using the inverted screen procedure at 30 min post administration; format: functional
Procedure, shortened: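 Mice (n = 5 per dose) were scored 30 min after dosing at levels of 10, 30, 100, 300 or >300 mg/kg. They were placed on an inverted wire-mesh square, and impaired mice fall off.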

Mus musculus [3] = assay: Number of mice falling from an inverted wire mesh during a 1-min test period 20 min after ip administration at a dose of 60 mg/Kg in ataxia (inverted screen test); 6/12; format: functional
Procedure, shortened: (§1)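 Mice were dosed ip and placed on an inverted wire mesh 20 min after injection, for a 1-min test. The number of mice that fell per dose group was counted, and a dash means none fell.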

Mus musculus [4] = assay: Anticonvulsant activity by maximal electroshock test(MES) in mouse by ip administration at 0.5 hr postdosing
Mus musculus [5] = assay: Increase in spontaneous locomotion activity after intraperitoneal administration in mice at a dose of 40 mg/kg; format: functional
Procedure, shortened: (§2)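 After ip injection, spontaneous locomotor activity was recorded automatically over a 1-h period beginning 20 min after dosing, with nine or more mice per dose group. Values are percent change from saline-treated mice.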

Mus musculus [6] = assay: Number of mice falling from an inverted wire mesh during a 1-min test period 20 min after ip administration at a dose of 10 mg/Kg in ataxia (inverted screen test); - denotes 'no animals fell'; format: functional, organism-based; procedure, shortened: as §1
Mus musculus [7] = assay: Increase in spontaneous locomotion activity after intraperitoneal administration in mice at a dose of 20 mg/Kg; format: functional; procedure, shortened: as §2
Mus musculus [8] = assay: Increase in spontaneous locomotion activity after intraperitoneal administration in mice at a dose of 5 mg/Kg; format: functional; procedure, shortened: as §2
Rattus norvegicus [9] = assay: Anticonvulsant activity by maximal electroshock test(MES) in rat by po administration at 1 hr postdosing; format: functional
Mus musculus [10] = assay: Ataxia produced by rotarod ataxia test (ROT) in mouse by ip administration at 0.5 hr post dosing
Mus musculus [11] = assay: Ataxia produced by rotarod ataxia test (ROT) in mouse by po administration at 0.5 hr post dosing
Rattus norvegicus [12] = assay: Ataxia produced by […] in rat by po administration at 1 hr post dosing; format: functional
Procedure, shortened: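 Rats were dosed orally and checked 1.0 h afterwards. Ataxia was judged by visual (subjective) observation, not by rotarod. ED50 was calculated by probit analysis of quantal data from four dose groups of eight rats each, with 95% confidence intervals.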

Mus musculus [13] = assay: Increase in spontaneous locomotion activity after intraperitoneal administration in mice at a dose of 60 mg/kg; format: functional; procedure, shortened: as §2
Mus musculus [14] = assay: Number of mice falling from an inverted wire mesh during a 1-min test period 20 min after ip administration at a dose of 40 mg/Kg in ataxia (inverted screen test); 1/12; format: functional; procedure, shortened: as §1
Mus musculus [15] = assay: Increase in spontaneous locomotion activity after intraperitoneal administration in mice at a dose of 10 mg/Kg; format: functional; procedure, shortened: as §2
Mus musculus [16] = assay: Number of mice falling from an inverted wire mesh during a 1-min test period 20 min after ip administration at a dose of 20 mg/Kg in ataxia (inverted screen test); 1/12; format: functional; procedure, shortened: as §1
Mus musculus [17] = assay: Anticonvulsant activity by maximal electroshock test(MES) in mouse by po administration at 0.5 hr postdosing

Row | SMILES | minimal effective dose (Mus musculus [1]) [mg/kg] | MAD (Mus musculus [2]) [mg/kg] | also measured
1 | [O-][n+]1ccc(Cl)c(Oc2ccccc2)c1 | > 300 | 300 | –
2 | OCc1ccncc1Oc1ccccc1 | 300 | 300 | –
3 | N#Cc1cc[n+]([O-])cc1Oc1ccccc1 | 300 | 300 | –
4 | [O-][n+]1ccc(CO)c(Oc2ccccc2)c1 | 300 | 30 | –
5 | c1ccc2c(c1)Cc1ccncc1O2 | 100 | 300 | –
6 | CC(C)c1cc[n+]([O-])cc1Oc1ccccc1 | 30 | 100 | –
7 | COc1ccc(Oc2c[n+]([O-])ccc2C)cc1 | 300 | 300 | –
8 | O=C(O)c1cc[n+]([O-])cc1Oc1ccccc1 | > 300 | >300 | –
9 | Cc1cc[n+]([O-])cc1Oc1ccc(Cl)cc1 | 100 | 100 | –
10 | Cc1cc[n+]([O-])cc1Oc1ccccc1 | 30 | 100 | Activity (Mus musculus [3]): 6; ED50 (Mus musculus [4]): 23 mg/kg; Change (Mus musculus [5]): 92%; Activity (Mus musculus [6]): Not toxic; Change (Mus musculus [7]): 75%; Change (Mus musculus [8]): 12%; ED50 (Rattus norvegicus [9]): 11 mg/kg; ED50 (Mus musculus [10]): 76 mg/kg; ED50 (Mus musculus [11]): 300 mg/kg; ED50 (Rattus norvegicus [12]): 75 mg/kg; Change (Mus musculus [13]): 63%; Activity (Mus musculus [14]): 1; Change (Mus musculus [15]): 55%; Activity (Mus musculus [16]): 1; ED50 (Mus musculus [17]): 85 mg/kg
